Among the data in ChEMBL document CHEMBL5357047, “The development of thymol-isatin hybrids as broad-spectrum antibacterial agents with potent anti-MRSA activity” (RSC Med Chem, 2024) are zone of inhibition values, retold here.

The structures appear in SMILES notation.

What all share (format): functional
What all share (details): read-out: IZ

Assay [1] deals with Staphylococcus aureus. As to the kind of experiment: Antibacterial activity against Staphylococcus aureus MTCC 740 assessed as inhibition of bacterial growth at 50 uM measured after 48 hrs by agar well diffusion method. In general terms: In agar diffusion tests the substance spreads into inoculated agar from a disc or well.
The test system of assay [2] is Staphylococcus aureus. The assay is described as follows: Antibacterial activity against clinically isolated Staphylococcus aureus RBRJ010 assessed as inhibition of bacterial growth at 50 uM measured after 48 hrs by agar well diffusion method.
In assay [3] the test system is Staphylococcus epidermidis. The assay is described as follows: Antibacterial activity against Staphylococcus epidermidis MTCC 435 assessed as inhibition of bacterial growth at 50 uM measured after 48 hrs by agar well diffusion method.
Assay [4] deals with Staphylococcus aureus. The assay is described as follows: Antibacterial activity against clinically isolated Methicillin-resistant Staphylococcus aureus assessed as inhibition of bacterial growth at 50 uM measured after 48 hrs by agar well diffusion method.
The test system of assay [5] is Staphylococcus aureus. The assay is described as follows: Antibacterial activity against Methicillin-resistant Staphylococcus aureus ATCC 33591 assessed as inhibition of bacterial growth at 50 uM measured after 48 hrs by agar well diffusion method. The essentials: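 Agar well diffusion on Mueller Hinton agar seeded with bacteria at 0.5 McFarland. […] Incubated 48 h at 37 °C aerobically; zone of inhibition diameter (mm) measured. Triplicate.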

In assay [6] the test system is Enterococcus faecalis. The assay is described as follows: Antibacterial activity against Enterococcus faecalis MTCC 439 assessed as inhibition of bacterial growth at 50 uM measured after 48 hrs by agar well diffusion method.
The subject of assay [7] is Enterococcus faecalis. As to the kind of experiment: Antibacterial activity against clinically isolated Enterococcus faecalis RBRJ015 assessed as inhibition of bacterial growth at 50 uM measured after 48 hrs by agar well diffusion method.
Assay [8] concerns Klebsiella pneumoniae. As to the kind of experiment: Antibacterial activity against Klebsiella pneumoniae MTCC 109 assessed as inhibition of bacterial growth at 50 uM measured after 48 hrs by agar well diffusion method.
Assay [9] deals with Klebsiella pneumoniae. The assay is described as follows: Antibacterial activity against clinically isolated Klebsiella pneumoniae RBRJ019 assessed as inhibition of bacterial growth at 50 uM measured after 48 hrs by agar well diffusion method.
Assay [10] has as its system Klebsiella pneumoniae. The assay is described as follows: Antibacterial activity against clinically isolated Klebsiella pneumoniae RBRJ024 assessed as inhibition of bacterial growth at 50 uM measured after 48 hrs by agar well diffusion method.
In assay [11] the test system is Escherichia coli. As to the kind of experiment: Antibacterial activity against Escherichia coli MTCC 119 assessed as inhibition of bacterial growth at 50 uM measured after 48 hrs by agar well diffusion method.
The test system of assay [12] is Escherichia coli. As to the kind of experiment: Antibacterial activity against clinically isolated Escherichia coli RBRJ005 assessed as inhibition of bacterial growth at 50 uM measured after 48 hrs by agar well diffusion method.
Assay [13] concerns Escherichia coli. The assay is described as follows: Antibacterial activity against clinically isolated Escherichia coli RBRJ013 assessed as inhibition of bacterial growth at 50 uM measured after 48 hrs by agar well diffusion method.
Assay [14] relates to Enterobacter cloacae. As to the kind of experiment: Antibacterial activity against clinically isolated Enterobacter cloacae RBRJ017 assessed as inhibition of bacterial growth at 50 uM measured after 48 hrs by agar well diffusion method.
Assay [15] concerns Acinetobacter baumannii. As to the kind of experiment: Antibacterial activity against clinically isolated Acinetobacter baumannii RBRJ027 assessed as inhibition of bacterial growth at 50 uM measured after 48 hrs by agar well diffusion method.
Assay [16] concerns Pseudomonas aeruginosa. The assay is described as follows: Antibacterial activity against Pseudomonas aeruginosa MTCC 424 assessed as inhibition of bacterial growth at 50 uM measured after 48 hrs by agar well diffusion method.

Take `COc1ccc2c(c1)C(=O)C(=O)N2CCCCn1cc(COc2cc(C)ccc2C(C)C)nn1`: the zone of inhibition at 50 µM in assay [1] is 19 mm; in assay [2], 13.2 mm; in assay [3] it was 12.6 mm; in assay [4], 15.2 mm; in assay [5], 13.2 mm; in assay [6], 11.2 mm. The zone of inhibition at 50 µM was 13.2 mm in assay [7]; 14.7 mm in assay [8]; 12.2 mm in assay [9]; 11.3 mm in assay [10]; 14.4 mm in assay [11]; 14.2 mm in [12]. Also, the zone of inhibition at 50 µM in [13] was determined as 11.3 mm; in assay [14] it was 10.9 mm; in assay [15], 10.2 mm; in assay [16] it was 11.3 mm.

For the molecule `Cc1ccc(C(C)C)c(OCc2cn(CCCCN3C(=O)C(=O)c4cc(Cl)ccc43)nn2)c1`, the zone of inhibition at 50 µM in assay [1] came out at 18.4 mm; in [2], 12.6 mm; in [3] it was 14.3 mm; in assay [4], 14.2 mm; in assay [5], 13.6 mm; in [6] it was 11.2 mm. Besides, the zone of inhibition at 50 µM amounted to 13.4 mm in [7]; 13.2 mm in assay [8]; 12.3 mm in [9]; 10.3 mm in [10]; 10.3 mm in assay [11]; 12.3 mm in assay [12]. Moreover, the zone of inhibition at 50 µM in assay [13] amounted to 11.4 mm; in assay [14] it was 11.5 mm; in assay [15] it was 11.1 mm; in [16] it was 12.4 mm.

Take `Cc1ccc(C(C)C)c(OCc2cn(CCCCN3C(=O)C(=O)c4cc(C)ccc43)nn2)c1`: the zone of inhibition at 50 µM in [1] worked out at 19.5 mm; in assay [2] it was 14.6 mm; in assay [3], 11.4 mm; in assay [4] it was 15.8 mm; in assay [5], 14.2 mm; in [6] it was 12.4 mm. The zone of inhibition at 50 µM in [7] was determined as 15.3 mm; in [8] it was 15.4 mm; in [9] it was 13.2 mm; in assay [10], 12.2 mm; in assay [11], 15.5 mm; in assay [12] it was 13.1 mm. Moreover, the zone of inhibition at 50 µM amounted to 11.4 mm in assay [13], 11.6 mm in [14], 10.4 mm in [15] and 12.9 mm in [16].

For `Cc1ccc(C(C)C)c(OCc2cn(CCCCN3C(=O)C(=O)c4cc(Br)ccc43)nn2)c1`, the zone of inhibition at 50 µM in assay [1] was 18.1 mm; in assay [2], 11.2 mm; in assay [3], 14.2 mm; in assay [4], 13.5 mm; in assay [5] it was 13.1 mm; in [6], 10.3 mm. Moreover, the zone of inhibition at 50 µM in [7] amounted to 13.8 mm; in assay [8], 13.5 mm; in [9], 11.4 mm; in assay [10] it was 10.9 mm; in assay [11], 11.1 mm; in [12], 11.8 mm. Besides, the zone of inhibition at 50 µM in assay [13] came out at 11 mm; in assay [14], 11.1 mm; in [15] it was 10.7 mm; in assay [16] it was 11.3 mm.
